Test results published in ChEMBL document CHEMBL3526016, “Interaction of lapatinib with cytochrome P450 3A5” (Drug Metab Dispos, 2012).

Experiments:
Assay type in all cases: ADME
[1] = molecular target: T1, Cytochrome P450 3A5 (Homo sapiens, UniProt P20815); assay: Inhibition of human recombinant CYP3A5 using testosterone as substrate assessed as testosterone 6-beta-hydroxylation at 5 to 50 uM preincubated up to 30 mins with NADPH followed by substrate addition measured after 10 mins by LC/MS/MS analysis; conditions: recombinant enzyme
T1 sequence (P20815 whole entry): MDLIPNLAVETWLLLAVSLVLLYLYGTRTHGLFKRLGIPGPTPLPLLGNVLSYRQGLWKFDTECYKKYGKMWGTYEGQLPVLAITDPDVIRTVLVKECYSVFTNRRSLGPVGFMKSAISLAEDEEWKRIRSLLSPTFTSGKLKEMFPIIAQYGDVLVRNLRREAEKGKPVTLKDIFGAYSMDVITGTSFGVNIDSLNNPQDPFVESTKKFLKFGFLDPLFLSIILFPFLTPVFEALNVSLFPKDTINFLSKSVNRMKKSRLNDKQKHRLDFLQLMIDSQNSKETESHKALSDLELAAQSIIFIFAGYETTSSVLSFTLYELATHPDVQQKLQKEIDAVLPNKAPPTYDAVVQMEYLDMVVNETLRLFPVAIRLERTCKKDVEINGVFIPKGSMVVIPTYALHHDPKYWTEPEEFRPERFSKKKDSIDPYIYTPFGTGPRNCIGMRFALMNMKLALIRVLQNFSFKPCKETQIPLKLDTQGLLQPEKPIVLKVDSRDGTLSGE
Method in brief: (§1)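 Primary incubation at 37°C (n=3) held 20 pmol/ml rCYP3A5 in 100 mM phosphate (pH 7.4), 0.1% DMSO and 0.9% ACN, with inhibitor; lapatinib was at 2.5–50 µM. NADPH started the reaction; buffer replaced it in negative controls. At 0, 3, 8, 15, 22 and 30 min, aliquots were diluted 10-fold into 200 µM testosterone or 25 µM midazolam with NADPH regenerating system for 10 min at 37°C. 6β-Hydroxytestosterone or 1'-hydroxymidazolam was measured by LC/MS/MS. Ln % residual activity was regressed against time to give kobs.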

[2] = molecular target: T1, Cytochrome P450 3A5; assay: Inhibition of human recombinant CYP3A5 using midazolam as substrate assessed as midazolam 1'-hydroxylation at 2.5 to 50 uM preincubated up to 30 mins with NADPH followed by substrate addition measured after 10 mins by LC/MS/MS analysis; conditions: recombinant enzyme; method in brief: as §1
[3] = molecular target: T1, Cytochrome P450 3A5; assay: Inhibition of human recombinant CYP3A5 at 50 uM preincubated up to 30 mins with NADPH in absence of GSH; conditions: recombinant enzyme
Method in brief: (§2)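 Primary incubation at 37°C contained 20 pmol/ml rCYP3A5 in 100 mM phosphate (pH 7.4) with 50 µM lapatinib and NADPH, with or without 2 mM GSH. At 0–30 min, aliquots were diluted 10-fold into secondary incubations with 200 µM testosterone and NADPH regenerating system for 10 min at 37°C. 6β-Hydroxytestosterone was measured by LC/MS/MS. Triplicates were run.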

[4] = molecular target: T1, Cytochrome P450 3A5; assay: Inhibition of human recombinant CYP3A5 using testosterone as substrate assessed as testosterone 6beta-hydroxylation at 50 uM preincubated up to 30 mins with NADPH followed by substrate addition measured after 10 mins by LC/MS/MS analysis; conditions: recombinant enzyme; method in brief: as §1
[5] = molecular target: Cytochrome P450 3A4 (Homo sapiens, UniProt P08684); assay: Inhibition of human recombinant CYP3A4 assessed as metabolite-inhibitor complex formation at 50 uM preincubated for 3 to 5 mins with NADPH A followed by NADPH B addition measured every 1 min for 10 mins by UV absorbance spectra analysis; conditions: recombinant enzyme
Chain of Cytochrome P450 3A4 (P08684 whole entry): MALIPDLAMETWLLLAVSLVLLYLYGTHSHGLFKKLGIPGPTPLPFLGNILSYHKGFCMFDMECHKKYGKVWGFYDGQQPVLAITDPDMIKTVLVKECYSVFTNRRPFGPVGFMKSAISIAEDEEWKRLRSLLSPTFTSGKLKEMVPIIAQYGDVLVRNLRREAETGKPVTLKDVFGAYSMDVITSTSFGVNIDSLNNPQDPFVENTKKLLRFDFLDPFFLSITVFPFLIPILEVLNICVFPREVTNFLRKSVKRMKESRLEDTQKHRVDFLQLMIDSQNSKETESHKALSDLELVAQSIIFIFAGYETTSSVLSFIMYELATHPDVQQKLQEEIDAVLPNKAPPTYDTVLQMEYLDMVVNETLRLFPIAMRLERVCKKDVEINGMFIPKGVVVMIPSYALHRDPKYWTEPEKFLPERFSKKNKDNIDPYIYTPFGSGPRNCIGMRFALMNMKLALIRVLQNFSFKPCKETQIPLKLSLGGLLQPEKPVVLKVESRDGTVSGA
Method in brief: (§3)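 For difference spectra, 50 µM compound with 100 pmol/ml recombinant enzyme and NADPH A in 100 mM potassium phosphate (pH 7.4) was pre-warmed at 37°C for 3–5 min. NADPH B was added to start the reaction. The mixture was scanned from 430 to 495 nm every 1 min for 10 min at 37°C against a reference cuvette, normalized to 0 min. The negative control replaced NADPH B with buffer.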

[6] = molecular target: T1, Cytochrome P450 3A5; assay: Inhibition of human recombinant CYP3A5 assessed as metabolite-inhibitor complex formation at 50 uM preincubated for 3 to 5 mins with NADPH A followed by NADPH B addition measured every 1 min for 10 mins by UV absorbance spectra analysis; conditions: recombinant enzyme; method in brief: as §3
[7] = molecular target: T2, CYP3A5 (Homo sapiens, UniProt P20815); assay: Ratio of Kinact to Ki for recombinant human CYP3A5 using testosterone as substrate; conditions: recombinant human CYP3A5, probe testosterone
T2 sequence (P20815 whole entry): as the sequence (P20815 whole entry) above
Method in brief: (§4)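 Primary: rCYP3A5 20 pmol/ml, inhibitor 2.5–50 μM, 100 mM phosphate pH 7.4, 37°C, NADPH-initiated; aliquots at 0–30 min diluted 10-fold into secondary mix with 200 μM testosterone plus NADPH regenerating system, 10 min at 37°C. 6β-hydroxytestosterone by LC/MS/MS, triplicate. ln % residual activity vs time gave kobs; KI, kinact from Kitz-Wilson plot.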

[8] = molecular target: T1, Cytochrome P450 3A5; assay: (§5) Inhibition of human recombinant CYP3A5 using testosterone as substrate assessed as testosterone 6-beta-hydroxylation preincubated up to 30 mins with NADPH followed by substrate addition measured after 10 mins by LC/MS/MS analysis; method in brief: as §4
[9] = molecular target: T2, CYP3A5; assay: as §5; conditions: human, recombinant human CYP3A5, probe testosterone; method in brief: as §4
[10] = molecular target: T1, Cytochrome P450 3A5; assay: Irreversible inhibition of human recombinant CYP3A5 using testosterone as substrate assessed as residual enzyme activity at 50 uM preincubated up to 30 mins with NADPH followed by substrate addition measured after dialysis
Method in brief: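 200 pmol/ml rCYP3A5 with 50 µM lapatinib and NADPH in 100 mM phosphate (pH 7.4) was incubated for 30 min at 37°C (n=3). Mixtures were dialysed (12000–14000 Da cut-off) against buffer at 4°C with one buffer change at 2 h, then for 4 h more. Aliquots before and after dialysis were assayed with 200 µM testosterone for 10 min at 37°C. 6β-Hydroxytestosterone was measured by LC/MS/MS.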

[11] = molecular target: T1, Cytochrome P450 3A5; assay: Drug metabolism assessed as recombinant human CYP3A5-mediated quinoneimine metabolite formation by measuring retention time at 50 uM after 60 mins by GSH trapping assay in presence of NADPH; conditions: recombinant enzyme, 1 h
Method in brief: (§6)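 Recombinant CYP3A5 at 50 pmol/ml with 5 mM GSH and an NADPH regenerating system in 100 mM potassium phosphate (pH 7.4) was pre-warmed at 37°C. Substrate was added to start the reaction. After 60 min it was quenched with ice-cold ACN and centrifuged, and the supernatant was dried under nitrogen and reconstituted. Adducts were detected by LC/MS/MS MRM scans. Negative controls omitted substrate, NADPH or GSH.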

[12] = molecular target: CYP3A4 (Homo sapiens, UniProt P08684); assay: Ratio of Kinact to Ki for recombinant human CYP3A4 using testosterone as substrate; conditions: recombinant human CYP3A4, probe testosterone
Chain of CYP3A4 (P08684 whole entry): as the sequence (P08684 whole entry) above

[13] = molecular target: T1, Cytochrome P450 3A5; assay: Inhibition of human recombinant CYP3A5 using testosterone as substrate assessed as testosterone 6-beta-hydroxylation at 50 uM preincubated up to 30 mins without NADPH followed by substrate addition measured after 10 mins by LC/MS/MS analysis; conditions: recombinant enzyme; method in brief: as §1
[14] = molecular target: T1, Cytochrome P450 3A5; assay: Inhibition of human recombinant CYP3A5 at 50 uM preincubated up to 30 mins with NADPH in presence of GSH; conditions: recombinant enzyme; method in brief: as §2
[15] = molecular target: T1, Cytochrome P450 3A5; assay: Inhibition of human recombinant CYP3A5 using testosterone as substrate assessed as testosterone 6-beta-hydroxylation at 2.5 to 50 uM preincubated up to 30 mins with NADPH followed by substrate addition by LC/MS/MS analysis; conditions: recombinant enzyme, TDE = time-dependent effect; method in brief: as §4
[16] = molecular target: T2, CYP3A5; assay: Inhibition of human recombinant CYP3A5 assessed as reduction of enzyme-CO complex formation at 50 uM preincubated for 3 to 5 mins with NADPH B followed by NADPH A addition measured after 30 mins by CO difference spectroscopy relative to control
Method in brief: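 rCYP3A5 640 pmol/ml with 50 μM inhibitor in 100 mM potassium phosphate pH 7.4, prewarmed 3–5 min at 37°C, NADPH-initiated, incubated 30 min at 37°C (n=3). Quenched in buffer with EDTA, glycerol, NP-40, safranin O; split sample/reference, CO bubbled (~100 bubbles). P450 content = (ΔA450−ΔA490)/0.091; controls without NADPH.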

[17] = molecular target: T1, Cytochrome P450 3A5; assay: Drug level assessed as recombinant human CYP3A5-mediated compound formation treated with lapatinib at 50 uM after 60 mins by GSH trapping assay in presence of NADPH; conditions: recombinant enzyme, 1 h; method in brief: as §6
[18] = molecular target: T1, Cytochrome P450 3A5; assay: Drug level assessed as recombinant human CYP3A5-mediated compound formation treated with O-dealkylated lapatinib at 50 uM after 60 mins by GSH trapping assay in presence of NADPH; conditions: recombinant enzyme, 1 h; method in brief: as §6

CS(=O)(=O)CCNCc1ccc(-c2ccc3ncnc(Nc4ccc(O)c(Cl)c4)c3c2)o1
inhibition (INH) [1]: Not Active

CS(=O)(=O)CCNCc1ccc(-c2ccc3ncnc(Nc4ccc(OCc5cccc(F)c5)c(Cl)c4)c3c2)o1 [LAPATINIB]
inhibition (INH) [2]: Not Active
inhibition (INH) [3]: Active
inhibition (INH) [4]: Active
inhibition (INH) [5]: Active
inhibition (INH) [6]: Not Active
kinact/KI [7]: 10 M⁻¹ s⁻¹
Ki [8]: 37.6 µM
inhibition (INH) ([8]; human, recombinant enzyme, 10 min): Dose-dependent effect
kinact at 10 min [9]: 0.000377 s⁻¹
inhibition (INH) [10]: Active
Retention_time [11]: 1.71 min
kinact/KI [12]: 197 M⁻¹ s⁻¹
inhibition (INH) [13]: Not Active
inhibition (INH) [14]: Not Active
inhibition (INH) [15]: tde
inhibition at 0.5 h, 50 µM [16]: 22%

CS(=O)(=O)CCNCc1ccc(-c2ccc3ncnc(/N=C4\C=CC(=O)C(Cl)=C4)c3c2)o1
Drug metabolism [17]: metabolite_detected
Drug metabolism [18]: metabolite_detected
